Measured values as given in ChEMBL document CHEMBL4477183, “Antimicrobial Peptide from the Wild Bee Hylaeus signatus Venom and Its Analogues: Structure-Activity Study and Synergistic Effect with Antibiotics” (J Nat Prod, 2016).
≈ marks a conversion by molar mass, not a printed value. One block for each molecule: values may come before it. Calls of active or inactive are those of the source. The rule behind the calls is not given here. Non-standard residues stand in square brackets, D forms with d. Residues, ends and D or L forms follow the SMILES beside them. ξ: configuration not given here. ξNle = CCCCC(N)C(=O)O

What was measured:
[1] = system: Pseudomonas aeruginosa; assay: Induction of cell permeabilization in Pseudomonas aeruginosa assessed as propidium iodide uptake at 4 uM after 10 mins; format: functional, organism-based
[2] = system: Staphylococcus aureus; assay: Antimicrobial activity against Staphylococcus aureus clinical isolates from Liberec regional hospital assessed as reduction in bacterial growth after 20 hrs by […]; format: functional
Outline: (§1)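 Broth microdilution in LB (YPG for C. albicans) with 2-fold serial dilutions, final 0.1–100 μM. Mid-log cells grown 3–5 h at 37 °C were added at about 5 × 10^5 cfu/mL, then incubated 20 h at 37 °C with shaking. A540 was read every 15 min to build growth curves. Medium with cells served as growth control; at least three runs in duplicate.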

[3] = system: Staphylococcus aureus; assay: Antimicrobial activity against Staphylococcus aureus clinical isolates from university hospital in Motol assessed as reduction in bacterial growth after 20 hrs by drop diffusion test; format: functional
[4] = system: Escherichia coli; assay: Antimicrobial activity against Escherichia coli assessed as reduction in bacterial growth after 20 hrs by […]; format: functional; outline: as §1
[5] = system: Pseudomonas aeruginosa; assay: Antimicrobial activity against Pseudomonas aeruginosa 5482 assessed as reduction in bacterial growth after 20 hrs […]; format: functional; conditions: Pseudomonas aeruginosa, 5482, 20 h; outline: as §1
[6] = system: Pseudomonas aeruginosa; assay: Antimicrobial activity against Pseudomonas aeruginosa clinical isolates assessed as reduction in bacterial growth after 20 hrs by […]; format: functional; outline: as §1
[7] = Hemolytic activity in human type RBC after 1 hr; format: ADME, cell-based, Erythrocyte; conditions: red blood cells (erythrocytes), read-out: LC50
Outline: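 Peptides at 2.5–400 μM were incubated with a 4% suspension of human erythrocytes in physiological solution for 1 h at 37 °C, then centrifuged at 250g for 5 min; supernatant A540 was read. Saline-treated cells gave 0% lysis and 0.2% Triton X-100 gave 100%. LC50 is the concentration lysing 50% of cells; duplicates in at least two independent experiments.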

[8] = system: Candida albicans; assay: Antifungal activity against Candida albicans assessed as reduction in fungal growth after 20 hrs by […]; format: functional; outline: as §1
[9] = system: Micrococcus luteus; assay: Antimicrobial activity against Micrococcus luteus assessed as reduction in bacterial growth after 20 hrs by […]; format: functional; outline: as §1
[10] = system: Bacillus subtilis; assay: Antimicrobial activity against Bacillus subtilis assessed as reduction in bacterial growth after 20 hrs by […]; format: functional; outline: as §1
[11] = system: Staphylococcus aureus; assay: Antimicrobial activity against Staphylococcus aureus clinical isolates assessed as FIC index in presence of amoxicillin after 20 hrs by drop diffusion test; format: functional
[12] = system: Pseudomonas aeruginosa; assay: Antimicrobial activity against Pseudomonas aeruginosa clinical isolates assessed as FIC index in presence of tetracycline after 20 hrs by drop diffusion test; format: functional
[13] = system: Pseudomonas aeruginosa; assay: Antimicrobial activity against Pseudomonas aeruginosa clinical isolates assessed as FIC index in presence of rifampicin after 20 hrs by drop diffusion test; format: functional
[14] = system: Staphylococcus aureus; assay: Antimicrobial activity against Staphylococcus aureus 6271 assessed as reduction in bacterial growth after 20 hrs by broth microdilution assay; conditions: Staphylococcus aureus, 6271, 20 h
[15] = system: Staphylococcus epidermidis; assay: Antimicrobial activity against Staphylococcus epidermidis assessed as reduction in bacterial growth after 20 hrs by broth microdilution assay
[16] = system: Pseudomonas aeruginosa; assay: Bactericidal activity against Pseudomonas aeruginosa assessed as induction of bacteria killing at 20 uM after 4 hrs by time kill assay; format: functional, organism-based
Outline: (§2)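 P. aeruginosa grown at 37 °C with shaking to mid-log phase, then diluted in fresh LB to about 5 × 10^5 cfu/mL. This inoculum was mixed 1:1 with LB containing the agent and shaken at 37 °C for 4 h. Samples were taken at 0–240 min, serially diluted in 0.9% NaCl and plated on LB agar overnight at 37 °C; viable counts are given as cfu/mL. LB-only growth control; means of four independent runs, SEM.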

[17] = system: Pseudomonas aeruginosa; assay: Bactericidal activity against Pseudomonas aeruginosa assessed as reduction in bacterial count at 20 uM after 4 hrs by time kill assay; format: functional
Outline: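 P. aeruginosa inoculum about 5 × 10^5 cfu/mL in LB mixed 1:1 with LB alone or LB containing test agent at final 8, 24, 80 or 20 μM. Incubation was at 37 °C with shaking for 4 h. Aliquots taken at 0–240 min were serially diluted in 0.9% NaCl and plated on LB agar overnight at 37 °C. Viable cfu/mL were counted; means of four independent measurements.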

[18] = system: Staphylococcus aureus; assay: Antimicrobial activity against Staphylococcus aureus clinical isolates from Liberec regional hospital assessed as reduction in bacterial growth after 20 hrs by broth microdilution assay
[19] = system: Pseudomonas aeruginosa; assay: Bacteriostatic activity against Pseudomonas aeruginosa assessed as induction of bacteria killing at 80 uM after 60 mins by time kill assay; format: functional, organism-based; outline: as §2
[20] = system: Pseudomonas aeruginosa; assay: Bacteriostatic activity against Pseudomonas aeruginosa assessed as induction of bacteria killing at 80 uM after 3 hrs by time kill assay; format: functional, organism-based; outline: as §2

Molecule: CCCCCCCCN=c1ccn(CCCCCCCCCCn2ccc(=NCCCCCCCC)cc2)cc1
Activity [1]: Active

Molecule: CCCCC(NC(=O)[C@H](CC(C)C)NC(=O)[C@H](CO)NC(=O)[C@H](CO)NC(=O)C(CCCC)NC(=O)[C@@H](NC(=O)CN)[C@@H](C)CC)C(=O)N[C@@H](CCCCN)C(=O)N[C@@H](CCCCN)C(=O)N[C@@H](CC(C)C)C(=O)N[C@@H](CCCCN)C(=O)N[C@@H](CCCCN)C(=O)N[C@H](C(=O)N[C@H](C(=O)N[C@@H](C)C(N)=O)[C@@H](C)CC)[C@@H](C)CC (some centres not stated) (H-GI[ξNle]SSL[ξNle]KKLKKIIA-NH2)
MIC [2]: 4 µM (≈ 6.5 µg/mL) | MIC [3]: 6.7 µM (≈ 10.9 µg/mL) | MIC [4]: 10 µM (≈ 16.2 µg/mL) | MIC [5]: 4 µM (≈ 6.5 µg/mL) | MIC [6]: 7.9 µM (≈ 12.8 µg/mL) | HC50 at 1 h [7]: 373 µM | MIC [8]: 10 µM (≈ 16.2 µg/mL) | MIC [9]: ≤ 3 µM | MIC [10]: ≤ 7 µM | fractional inhibitory concentration index (FICI) [11]: 0.55 | fractional inhibitory concentration index (FICI) [12]: 0.58 | fractional inhibitory concentration index (FICI) [13]: 0.93 | MIC [14]: 13 µM (≈ 21.1 µg/mL) | MIC [15]: 2.5 µM (≈ 4.06 µg/mL)

MIC [3]: < 0.1 µM | MIC [4]: 10 µM (≈ 8.23 µg/mL) | MIC [5]: 27 µM (≈ 22.2 µg/mL) | MIC [6]: 19 µM (≈ 15.6 µg/mL) | MIC [14]: < 0.1 µM | MIC [15]: < 0.1 µM | MIC [18]: < 0.1 µM
Molecule: CO[C@H]1/C=C/O[C@@]2(C)Oc3c(C)c(O)c4c(O)c(c(/C=N/N5CCN(C)CC5)c(O)c4c3C2=O)NC(=O)/C(C)=C\C=C\[C@H](C)[C@H](O)[C@@H](C)[C@@H](O)[C@@H](C)[C@H](OC(C)=O)[C@@H]1C [RIFAMPIN]
Activity [16]: Active | fold change (FC) [17]: 3

Molecule: CN(C)[C@@H]1C(O)=C(C(N)=O)C(=O)[C@@]2(O)C(O)=C3C(=O)c4c(O)cccc4[C@@](C)(O)[C@H]3C[C@@H]12 [TETRACYCLINE]
MIC [3]: 2 µM (≈ 0.889 µg/mL) | MIC [4]: 2.7 µM (≈ 1.2 µg/mL) | MIC [5]: 29 µM (≈ 12.9 µg/mL) | MIC [6]: 70 µM (≈ 31.1 µg/mL) | HC50 at 1 h [7]: > 200 µM | Activity [19]: inactive | Activity [20]: Active | MIC [14]: 0.9 µM (≈ 0.4 µg/mL) | MIC [15]: > 100 µM | MIC [18]: 1.1 µM (≈ 0.489 µg/mL)

Molecule: H-GILKSLLKKLKKIIAK-NH2
MIC [2]: 4.3 µM | MIC [3]: 10 µM | MIC [4]: 10 µM | MIC [5]: 5 µM | MIC [6]: 8.9 µM | HC50 at 1 h [7]: > 400 µM | MIC [8]: 24 µM | MIC [9]: ≤ 3 µM | MIC [10]: ≤ 7 µM | fractional inhibitory concentration index (FICI) [11]: 0.54 | fractional inhibitory concentration index (FICI) [12]: 0.52 | fractional inhibitory concentration index (FICI) [13]: 0.33 | MIC [14]: 17 µM | MIC [15]: 2.2 µM

Molecule: H-GILSKLLKKLKKIIAK-NH2
MIC [2]: 5.9 µM | MIC [3]: 10 µM | MIC [4]: 18 µM | MIC [5]: 4.5 µM | MIC [6]: 8.5 µM | HC50 at 1 h [7]: > 400 µM | MIC [8]: 45 µM | MIC [9]: ≤ 3 µM | MIC [10]: ≤ 7 µM | fractional inhibitory concentration index (FICI) [11]: 0.33 | fractional inhibitory concentration index (FICI) [12]: 0.65 | fractional inhibitory concentration index (FICI) [13]: 0.34 | MIC [14]: 23 µM | MIC [15]: 1.8 µM
